How the values were obtained:
Digitaria sanguinalis [1] = experiment: Pre-emergence herbicidal activity against Digitaria sanguinalis (hairy crabgrass) assessed as growth inhibition at 7.5 g.a.i./ha applied 24 hr after seeds were sown measured after 15 days; format: functional; conditions: read-out: GI
In short: (§1)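 Weeds sown 5 mm deep in pots of greenhouse clay soil (pH 6.5, 37.5% clay, CEC 12.9 cmol/kg) and grown at 22-25 °C. Water-diluted formulation was applied pre-emergence 24 h after sowing. Untreated and DMF solvent controls were included. Growth inhibition was visually rated in % against untreated controls after 15 days, as the mean of triplicates.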

[2] = Phytotoxicity against Oryza sativa (rice) assessed as growth inhibition at 37.5 g.a.i/ha pre-emergent application measured after 15 days by greenhouse crop selectivity assay; format: organism-based, L.; conditions: in vivo, 37.5 g.a.i/ha, read-out: GI
In short: (§2)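 Pre-emergence greenhouse crop selectivity test on pot-grown plants in clay soil (pH 6.5, 1.7% organic matter, 37.5% clay, CEC 12.9 cmol/kg). Stock solutions were diluted with water and applied at 300, 150, 75 or 37.5 g a.i./ha, in triplicate. After 15 days, phytotoxicity was scored visually against untreated controls as % crop growth inhibition, averaged over the triplicates.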

Amaranthus spinosus [3] = experiment: Post-emergence herbicidal activity against Amaranthus spinosus assessed as growth inhibition at 15 g.a.i./ha applied at two-leaf stage measured after 15 days; format: functional; conditions: 360 h, read-out: GI
In short: (§3)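 Pot-grown weeds sown 5 mm deep in greenhouse clay soil (pH 6.5, 1.7% organic matter, CEC 12.9 cmol/kg) at 22-25 °C. Stock diluted with water and sprayed post-emergence: dicots at 2-leaf stage, monocots at 1-leaf stage. Untreated and DMF solvent controls were included. % growth inhibition was scored visually versus untreated controls after 15 days. Triplicates averaged.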

Amaranthus [4] = experiment: Pre-emergence herbicidal activity against Amaranthus ascendens assessed as growth inhibition at 75 g.a.i./ha applied 24 hr after seeds were sown measured after 15 days; format: functional; conditions: read-out: GI; in short: as §1
Setaria viridis [5] = experiment: Pre-emergence herbicidal activity against Setaria viridis (green foxtail) assessed as growth inhibition at 37.5 g.a.i./ha applied 24 hr after seeds were sown measured after 15 days; format: functional; conditions: read-out: GI; in short: as §1
Gossypium [6] = experiment: Phytotoxicity against Gossypium (cotton) assessed as growth inhibition at 150 g.a.i/ha pre-emergent application measured after 15 days by greenhouse crop selectivity assay; format: organism-based; conditions: in vivo, other, 360 h; in short: as §2
Amaranthus [7] = experiment: Post-emergence herbicidal activity against Amaranthus ascendens assessed as growth inhibition at 75 g.a.i./ha applied at two-leaf stage measured after 15 days; format: functional; conditions: 360 h, read-out: GI; in short: as §3
Setaria viridis [8] = experiment: Post-emergence herbicidal activity against Setaria viridis (green foxtail) assessed as growth inhibition at 15 g.a.i./ha applied at one-leaf stage measured after 15 days; format: functional; conditions: 360 h, read-out: GI; in short: as §3
Abutilon theophrasti [9] = experiment: Post-emergence herbicidal activity against Abutilon theophrasti (velvetleaf) assessed as growth inhibition at 37.5 g.a.i./ha applied at two-leaf stage measured after 15 days; format: functional; conditions: 360 h, read-out: GI; in short: as §3
Zea mays [10] = experiment: Phytotoxicity against Zea mays (maize) assessed as growth inhibition at 37.5 g.a.i/ha pre-emergent application measured after 15 days by greenhouse crop selectivity assay; format: organism-based; conditions: in vivo, other, 360 h; in short: as §2
Gossypium [11] = experiment: Phytotoxicity against Gossypium (cotton) assessed as growth inhibition at 75 g.a.i/ha pre-emergent application measured after 15 days by greenhouse crop selectivity assay; format: organism-based; conditions: in vivo, other, 360 h; in short: as §2
Setaria viridis [12] = experiment: Post-emergence herbicidal activity against Setaria viridis (green foxtail) assessed as growth inhibition at 75 g.a.i./ha applied at one-leaf stage measured after 15 days; format: functional; conditions: 360 h, read-out: GI; in short: as §3
Abutilon theophrasti [13] = experiment: Pre-emergence herbicidal activity against Abutilon theophrasti (velvetleaf) assessed as growth inhibition at 7.5 g.a.i./ha applied 24 hr after seeds were sown measured after 15 days; format: functional; conditions: read-out: GI; in short: as §1
Abutilon theophrasti [14] = experiment: Pre-emergence herbicidal activity against Abutilon theophrasti (velvetleaf) assessed as growth inhibition at 75 g.a.i./ha applied 24 hr after seeds were sown measured after 15 days; format: functional; conditions: read-out: GI; in short: as §1
[15] = Phytotoxicity against Oryza sativa (rice) assessed as growth inhibition at 150 g.a.i/ha pre-emergent application measured after 15 days by greenhouse crop selectivity assay; format: organism-based, L.; conditions: in vivo, read-out: GI; in short: as §2
[16] = Phytotoxicity against Oryza sativa (rice) assessed as growth inhibition at 75 g.a.i/ha pre-emergent application measured after 15 days by greenhouse crop selectivity assay; format: organism-based, L.; conditions: in vivo, 75 g.a.i/ha, read-out: GI; in short: as §2
Digitaria sanguinalis [17] = experiment: Post-emergence herbicidal activity against Digitaria sanguinalis(hairy crabgrass) assessed as growth inhibition at 15 g.a.i./ha applied at one-leaf stage measured after 15 days; format: functional; conditions: 360 h, read-out: GI; in short: as §3
Triticum aestivum [18] = experiment: Phytotoxicity against Triticum aestivum (wheat) assessed as growth inhibition at 7.5 to 60 g.a.i/ha post-emergent application measured after 15 days by greenhouse crop selectivity assay; format: organism-based; conditions: in vivo, other, 360 h
In short: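 Postemergence crop selectivity test on pot-grown plants in a greenhouse, in clay soil (pH 6.5, 1.7% organic matter, CEC 12.9 cmol/kg). Stock was diluted with water and sprayed at 60, 30, 15 or 7.5 g a.i./ha, in triplicate. Growth inhibition was rated visually against untreated controls after 15 days and given as the triplicate mean percentage.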

Amaranthus spinosus [19] = experiment: Pre-emergence herbicidal activity against Amaranthus spinosus assessed as growth inhibition at 37.5 g.a.i./ha applied 24 hr after seeds were sown measured after 15 days; format: functional; conditions: read-out: GI; in short: as §1
Echinochloa crus-galli [20] = experiment: Post-emergence herbicidal activity against Echinochloa crus-galli (barnyard grass) assessed as growth inhibition at 75 g.a.i./ha applied at one-leaf stage measured after 15 days; format: functional; conditions: 360 h, read-out: GI; in short: as §3
Echinochloa crus-galli [21] = experiment: Post-emergence herbicidal activity against Echinochloa crus-galli (barnyard grass) assessed as growth inhibition at 7.5 g.a.i./ha applied at one-leaf stage measured after 15 days; format: functional; conditions: 360 h, read-out: GI; in short: as §3
Arachis hypogaea = experiment: Phytotoxicity against Arachis hypogaea (peanut) assessed as growth inhibition at 75 g.a.i/ha pre-emergent application measured after 15 days by greenhouse crop selectivity assay; format: organism-based; conditions: in vivo, other, 360 h; in short: as §2
Echinochloa crus-galli [22] = experiment: Post-emergence herbicidal activity against Echinochloa crus-galli (barnyard grass) assessed as growth inhibition at 37.5 g.a.i./ha applied at one-leaf stage measured after 15 days; format: functional; conditions: 360 h, read-out: GI; in short: as §3
Echinochloa crus-galli [23] = experiment: Pre-emergence herbicidal activity against Echinochloa crus-galli (barnyard grass) assessed as growth inhibition at 15 g.a.i./ha applied 24 hr after seeds were sown measured after 15 days; format: functional; conditions: read-out: GI; in short: as §1
Chenopodium album = experiment: Pre-emergence herbicidal activity against Chenopodium album assessed as growth inhibition at 15 g.a.i./ha applied 24 hr after seeds were sown measured after 15 days; format: functional; conditions: read-out: GI; in short: as §1
Echinochloa crus-galli [24] = experiment: Post-emergence herbicidal activity against Echinochloa crus-galli (barnyard grass) assessed as growth inhibition at 15 g.a.i./ha applied at one-leaf stage measured after 15 days; format: functional; conditions: 360 h, read-out: GI; in short: as §3
Amaranthus spinosus [25] = experiment: Post-emergence herbicidal activity against Amaranthus spinosus assessed as growth inhibition at 37.5 g.a.i./ha applied at two-leaf stage measured after 15 days; format: functional; conditions: 360 h, read-out: GI; in short: as §3
Triticum aestivum [26] = experiment: Phytotoxicity against Triticum aestivum (wheat) assessed as growth inhibition at 37.5 g.a.i/ha pre-emergent application measured after 15 days by greenhouse crop selectivity assay; format: organism-based; conditions: in vivo, other, 360 h; in short: as §2
Zea mays [27] = experiment: Phytotoxicity against Zea mays (maize) assessed as growth inhibition at 150 g.a.i/ha pre-emergent application measured after 15 days by greenhouse crop selectivity assay; format: organism-based; conditions: in vivo, other, 360 h; in short: as §2
Glycine max = experiment: Phytotoxicity against Glycine max (soybean) assessed as growth inhibition at 300 g.a.i/ha pre-emergent application measured after 15 days by greenhouse crop selectivity assay; format: organism-based; conditions: in vivo, other, 360 h; in short: as §2

SMILES | inhibition of growth at 7.5 g/ha (Digitaria sanguinalis [1]) [%] | inhibition of growth at 15 g/ha (Amaranthus spinosus [3]) [%] | inhibition of growth at 75 g/ha (Amaranthus [4]) [%] | inhibition of growth at 37.5 g/ha (Setaria viridis [5]) [%] | growth inhibition (GI) (Gossypium [6]) | inhibition of growth at 75 g/ha (Amaranthus [7]) [%] | inhibition of growth at 15 g/ha (Setaria viridis [8]) [%] | inhibition of growth at 37.5 g/ha (Abutilon theophrasti [9]) [%] | growth inhibition (GI) (Zea mays [10]) | growth inhibition (GI) (Gossypium [11]) | inhibition of growth at 75 g/ha (Setaria viridis [12]) [%] | inhibition of growth at 7.5 g/ha (Abutilon theophrasti [13]) [%] | inhibition of growth at 75 g/ha (Abutilon theophrasti [14]) [%] | inhibition at 360 h [15] [%] | inhibition of growth at 15 g/ha (Digitaria sanguinalis [17]) [%] | Activity (Triticum aestivum [18]) | inhibition of growth at 37.5 g/ha (Amaranthus spinosus [19]) [%] | inhibition of growth at 75 g/ha (Echinochloa crus-galli [20]) [%] | inhibition of growth at 7.5 g/ha (Echinochloa crus-galli [21]) [%] | growth inhibition (GI) (Arachis hypogaea) | further results
C#CCN1C(=O)COc2cc(F)c(N3C(=O)C4=C(CCCC4)C3=O)cc21 [FLUMIOXAZIN] | 0 | 100 | > 80 | 80 | Not Active | > 80 | 90 | 100 | Not Active | Not Active | > 80 | 50 | > 80 | > 10 | 90 | Toxic | 100 | > 80 | 50 | Not Active | inhibition at 360 h [2]: > 10%; inhibition at 360 h [16]: > 10%; inhibition of growth at 37.5 g/ha (Echinochloa crus-galli [22]): 80%; inhibition of growth at 15 g/ha (Echinochloa crus-galli [23]): 50%; inhibition of growth at 15 g/ha (Chenopodium album): 100%; inhibition of growth at 15 g/ha (Echinochloa crus-galli [24]): 70%; inhibition of growth at 37.5 g/ha (Amaranthus spinosus [25]): 100%
COC(=O)C(C)N1C(=O)C(C)Oc2cc(F)c(N3C(=O)C4=C(CCCC4)C3=O)cc21 (stereo not given) | 0 | 100 | > 80 | 80 | Not Active | > 80 | 50 | 100 | Not Active | Not Active | > 80 | 50 | > 80 | > 10 | 20 | Toxic | 100 | > 80 | 10 | Not Active | inhibition at 360 h [2]: > 10%; growth inhibition (GI) (Triticum aestivum [26]): Not Active; growth inhibition (GI) (Zea mays [27]): Not Active; inhibition at 360 h [16]: > 10%; growth inhibition (GI) (Glycine max): Not Active; inhibition of growth at 37.5 g/ha (Echinochloa crus-galli [22]): 50%; inhibition of growth at 15 g/ha (Echinochloa crus-galli [23]): 10%; inhibition of growth at 15 g/ha (Chenopodium album): 100%; inhibition of growth at 15 g/ha (Echinochloa crus-galli [24]): 30%; inhibition of growth at 37.5 g/ha (Amaranthus spinosus [25]): 100%
CCOC(=O)C(CC)N1C(=O)C(C)Oc2cc(F)c(N3C(=O)C4=C(CCCC4)C3=O)cc21 (stereo not given) | 0 | 100 | > 80 | 0 | Not Active | > 80 | 30 | 100 | Not Active | Not Active | > 80 | 0 | > 80 | > 10 | 50 | Toxic | 100 | > 80 | 0 | Not Active | growth inhibition (GI) (Triticum aestivum [26]): Not Active; growth inhibition (GI) (Zea mays [27]): Not Active; growth inhibition (GI) (Glycine max): Not Active; inhibition of growth at 37.5 g/ha (Echinochloa crus-galli [22]): 50%; inhibition of growth at 15 g/ha (Echinochloa crus-galli [23]): 0%; inhibition of growth at 15 g/ha (Chenopodium album): 100%; inhibition of growth at 15 g/ha (Echinochloa crus-galli [24]): 0%; inhibition of growth at 37.5 g/ha (Amaranthus spinosus [25]): 100%
CCOC(=O)C(C)N1C(=O)C(C)Oc2cc(F)c(N3C(=O)C4=C(CCCC4)C3=O)cc21 (stereo not given) | 0 | 100 | > 80 | 60 | Not Active | > 80 | 30 | 100 | Not Active | Not Active | > 80 | 0 | > 80 | > 10 | 30 | Toxic | 100 | > 80 | 10 | Not Active | inhibition at 360 h [2]: > 10%; growth inhibition (GI) (Triticum aestivum [26]): Not Active; growth inhibition (GI) (Zea mays [27]): Not Active; inhibition at 360 h [16]: > 10%; growth inhibition (GI) (Glycine max): Not Active; inhibition of growth at 37.5 g/ha (Echinochloa crus-galli [22]): 50%; inhibition of growth at 15 g/ha (Echinochloa crus-galli [23]): 10%; inhibition of growth at 15 g/ha (Chenopodium album): 100%; inhibition of growth at 15 g/ha (Echinochloa crus-galli [24]): 30%; inhibition of growth at 37.5 g/ha (Amaranthus spinosus [25]): 100%

Reference: ChEMBL document CHEMBL3045743, “Synthesis and herbicidal activity of isoindoline-1,3-dione substituted benzoxazinone derivatives containing a carboxylic ester group” (J Agric Food Chem, 2009)
